Bioassay records (PubChem)
Sampled rows, rich in hits. Any-hit rate of the full collection: about 4.1%.
Cl transport mod = modulates chloride dependent transport by human KCC2; B-score of Tl+ flux slope (higher = more flux/activation; lower = inhibition) at 10 µM; AID 1456; KCC2 cells, thallium flux FluoZin-2 fluorescence; 2.2% of 190,000 active; Q9H2X9;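 active means thallium flux slope and its plate-corrected score both differing from the plate sample mean at a set confidence after two filtering rounds, in either direction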;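 further: slope of fluorescence scaled to starting intensity during 10 to 20 s after thallium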
KCNQ1 inh = blocks the human KCNQ1 potassium channel. CHO-K1 KCNQ1, FluxOR thallium flux fluorescence; hits give high values. B-score at 10 µM. AID 2642. 1.3% of 310,000 active;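 active means compounds whose thallium flux B-score, printed positive for inhibition, exceeds three library SD while starting fluorescence stays within three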;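 further: channel opened by potassium depolarization with thallium stimulus after 20 min compound exposure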
KCNQ1 pot = potentiates or activates the human KCNQ1 potassium channel; P51787; CHO-K1 KCNQ1, thallium flux FluxOR fluorescence; hits give high values; B-score at 10 µM; 0.35% of 310,000 active; AID 2648;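 active means fluorescence ratio B-score, a plate-corrected score, at least three library SD, with initial intensity B-score within 5 SD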
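assay system = KCNQ1-transfected CHO-K1 cells | medium = assay buffer with matched DMSO | probe or stimulus = depolarizing K+/Tl+ stimulus, K2SO4 and Tl2SO4 each 12.5 mM in 5x stock | dosing = single dose | incubation = dye 90 min, compound 20 min, room temperature | detection = kinetic FluxOR fluorescence, 10 s baseline plus 110 s post-stimulus | evaluation = ratio B score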
KCNK3 block = human KCNK3 channel inhibition, primary screen | B-score at 10 µM | O14649 | CHO-KCNK3 thallium flux, FluxOR fluorescence; hits give low values | 0.84% of 340,000 active;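 active means B-score under library mean minus 4 SD, starting fluorescence ratio at most library mean plus 5 SD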;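 further: more negative B-score means stronger inhibition of thallium flux through KCNK3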
Target sequence (O14649 whole entry, looked up): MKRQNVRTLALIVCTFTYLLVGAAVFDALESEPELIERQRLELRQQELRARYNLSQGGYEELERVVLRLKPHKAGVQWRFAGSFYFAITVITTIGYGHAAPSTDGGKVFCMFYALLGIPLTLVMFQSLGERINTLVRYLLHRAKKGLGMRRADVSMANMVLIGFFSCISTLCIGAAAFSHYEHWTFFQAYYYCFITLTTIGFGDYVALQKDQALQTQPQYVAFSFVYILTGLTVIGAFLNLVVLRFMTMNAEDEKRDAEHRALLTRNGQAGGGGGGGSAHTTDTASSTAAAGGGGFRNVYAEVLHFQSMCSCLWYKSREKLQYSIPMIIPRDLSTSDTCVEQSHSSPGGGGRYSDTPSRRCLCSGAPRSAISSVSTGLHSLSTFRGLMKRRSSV
hERG rescue = compounds protecting human hERG from proarrhythmic drug block | AID 1511 | CHO-hERG, FluxOR thallium flux, dofetilide IC70 present | activation (rescue from dofetilide block), less the hit threshold, % at 10 µM | Q12809 | 0.51% of 310,000 active;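 active means activation above the mean of controls blocked by dofetilide plus 5 SD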;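 further: thallium influx through hERG after potassium depolarization seen as dye fluorescence rise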
KCNK9 block = human KCNK9 channel inhibition | B-score at 10 µM | Q9NPC2 | 1.2% of 310,000 active | HEK293 KCNK9, FluxOR thallium flux fluorescence; hits give low values | AID 488922;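 active means ratio B-score over 3 SD below the library mean, with starting fluorescence within 5 SD of its mean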;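 further: negative B-score means less thallium flux so channel inhibition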
Starred values were filed as active, the others as inactive; i = inactive; nt = not tested or not shown.

SMILES	Cl transport mod	KCNQ1 inh	KCNQ1 pot	KCNK3 block	hERG rescue	KCNK9 block
Cn1c(N)c(C(=O)COC(=O)CCCOc2ccc(Cl)cc2Cl)c(=O)n(C)c1=O	-0.28	i	i	i	-6	i
CCn1c(C(=O)N2CCCC(C(=O)NCCc3ccc(C)cc3)C2)cc2sccc21 (stereo not given)	-2.3	nt	nt	i	nt	nt
Cn1cc(SCC(=O)N2CCOCC2)c2ccccc21	-0.79	i	i	i	-5	i
CCOC(=O)Nc1cc(N)ncn1	nt	nt	nt	i	nt	nt
CCOC(=O)c1ccccc1OC(=O)CS(=O)c1ccccc1[N+](=O)[O-] (stereo not given)	-0.0099	6*	i	i	-8	i
COc1cccc(/C=C/C(=O)c2cccc([N+](=O)[O-])c2)c1	-0.17	i	i	i	-6	i
CCOC(=O)N1CCN(c2nc3ccccc3nc2C(C#N)C(=O)NCCc2ccccc2)CC1 (stereo not given)	-1.6	8*	i	i	-14	i
CCn1c(=O)c(CCC(=O)NCC2CCCO2)c(C)c2c(C)nn(-c3ccc(C)cc3)c21 (stereo not given)	nt	i	i	i	-5	i
NC(=NC(=O)c1cccc(C(F)(F)F)c1)c1ccc(C(F)(F)F)cn1	1.1	i	i	i	-10	-7*
COc1cc(NS(=O)(=O)c2ccc(NC(C)=O)cc2)nc(OC)n1	nt	i	i	i	-12	i
Cc1[nH]nc(SCC(=O)N2CCCCC2)c1[N+](=O)[O-]	nt	i	10*	i	-5	i
CCN1/C(=C\C=C(C(C)=O)C(C)=O)Sc2ccccc21	i	8*	i	i	-22	i
COCCCn1c(=S)[nH]c2ncccc2c1=O	3.6	i	i	i	-10	i
Cc1cc(NC(=O)c2cc(-c3ccncc3)nc3ccccc23)ccc1Br	nt	nt	nt	-13*	nt	nt
CCCCNS(=O)(=O)CCNCc1ccco1	nt	nt	nt	i	nt	nt
CCNc1nc(OC)nc(Oc2ccc(C(=O)OC)cc2)n1	-0.38	i	i	i	-5	i
CS(=O)(=O)N(CC(=O)N1CCCC1)c1cc(C(F)(F)F)ccc1Cl	-0.45	i	i	i	-20	i
O=C(Nc1nnc(-c2ccccc2Cl)o1)c1ccc(S(=O)(=O)N2CCCCCC2)cc1	8.5*	i	i	nt	-6	i
O=[N+]([O-])c1cccc(/C=N/Nc2cc(Cl)nc(-c3ccccc3)n2)c1	nt	12*	i	-10*	-9	i
CCc1nonc1NC(=O)COc1ccc(Cl)c(C)c1	nt	6*	i	i	-9	i
Clc1ccc(CONc2ncnc3nonc23)c(Cl)c1	-2	7*	i	i	-25	i
O=C(CSc1nnc(-c2ccccn2)o1)Nc1ccccc1F	nt	i	i	i	-7	i
O=C(CN1CCC(NC(=O)c2ccccc2)CC1)NCc1ccccc1F	nt	i	i	i	-11	i
CC1Cc2ccccc2N1C(=S)NC(=O)c1cccc(Br)c1 (stereo not given)	63*	i	92*	i	80*	i
NS(=O)(=O)c1cccc(Nc2nc3ccccc3nc2NS(=O)(=O)c2ccc(Cl)cc2)c1	nt	nt	nt	i	nt	nt
SMILES	Cl transport mod	KCNQ1 inh	KCNQ1 pot	KCNK3 block	hERG rescue	KCNK9 block
CCc1ccc(C(=O)CSC2=C(C#N)C(c3ccco3)C(C(C)=O)=C(C)N2)cc1 (stereo not given)	nt	i	i	nt	-10	-11*
CCN(c1ccccc1)S(=O)(=O)c1ccc(Cl)c(NC(=O)CN(C)Cc2cccc(F)c2)c1	nt	nt	nt	i	nt	nt
CCOC(=O)CN1C(c2ccc(O)cc2)Nc2ccc(Br)cc2C1c1ccccc1 (stereo not given)	0.49	i	i	i	-7	-7.5*
COc1ccc(N(CC(=O)Nc2ccccc2F)S(=O)(=O)c2ccc(C)c([N+](=O)[O-])c2)cc1	-1.9	i	i	i	-7	-7.8*
CCCc1cc(-c2n[nH]c(=S)n2C(C)c2ccccc2)cs1 (stereo not given)	7.6*	i	i	i	-8	i
CC(CCc1ccccc1)NC(=O)c1cccs1 (stereo not given)	nt	i	i	i	4.9*	i
CCN1CCN(C(c2cccnc2)c2c(NC(=O)c3ccco3)sc(C)c2C)CC1 (stereo not given)	nt	nt	nt	i	nt	nt
CCN(C(=O)CSc1cccc[n+]1[O-])C1CCCCC1	nt	nt	nt	i	nt	nt
O=C(CNC(=O)c1ccco1)N/N=C/c1ccc(C(=O)O)cc1	nt	i	i	i	-4	i
Cc1ccc(S[C@@H](CCN2CC[C@H](O)CCC2=O)c2ccccc2)cc1	nt	i	i	i	-5	i
COc1ccc(Cl)cc1S(=O)(=O)N1CCN(C(=O)c2n[nH]c(=O)c3ccccc23)CC1	nt	nt	nt	i	nt	nt
O=C(O)c1cnn(-c2nc(-c3ccc(Br)cc3)cs2)c1C(F)(F)F	nt	i	i	i	2	i
COc1ccc(N2CCN(C(=O)CSc3ccc([N+](=O)[O-])cc3)CC2)cc1	1.1	8*	i	i	-3	i
CNc1c(NS(=O)(=O)c2cc(Cl)ccc2OC)c(=O)oc2ccccc12	nt	i	i	i	-10	i
CCOC(=O)N1CCC(NC(=O)Cn2ncc3c4ccccc4n(C)c3c2=O)CC1	-2.6*	i	i	i	2	i
COc1ccc(NC(=O)Nc2nnc(Cc3ccc(F)cc3)s2)cc1	nt	i	i	i	-9	i
Cc1nc2ccccc2c2oc(C(=O)Nc3ccc(C(C)C)cc3)cc12	1	9*	i	i	-8	i
Cc1cc(C)n2c(SC(C)C(=O)NC3(C#N)CCCCC3)nnc2n1 (stereo not given)	nt	nt	nt	i	nt	nt
Cc1cccc(NC(=O)c2ccc(C(=O)c3ccccc3)cc2)n1	nt	i	i	i	-17	i
O=C(NC1CCc2ccccc21)c1cc(COc2c(F)cccc2F)on1 (stereo not given)	-3	i	i	i	-12	i
Cc1cc2nccnc2cc1C	nt	nt	nt	i	nt	nt
Cc1nc2sc(C(c3ccccc3)N3CCN(C(=O)c4ccco4)CC3)c(O)n2n1 (stereo not given)	-0.71	i	12*	i	2	i
C[C@@H]1CN(S(=O)(=O)C(C)(C)C)[C@H](CCO)/C1=C\c1ccccc1	nt	nt	nt	i	nt	nt
CCn1cc(C(=O)N[C@H](C(=O)NCCN2CCOCC2)C(C)C)c(=O)c2cc3c(cc21)OCO3	nt	i	i	i	-4	i
COc1cc(OC)cc(C(C)=O)c1	-0.23	i	i	i	5.7*	i
O=C(COc1ccc(-c2ccccc2)cc1)N/N=C/c1cc(O)ccc1Br	-0.021	11*	i	i	-5	i
